Data set [1] addresses T1, Adrenergic receptor alpha-2 (Homo sapiens, UniProt P08913+P18825+P18089).
T1 sequence (P08913 whole entry): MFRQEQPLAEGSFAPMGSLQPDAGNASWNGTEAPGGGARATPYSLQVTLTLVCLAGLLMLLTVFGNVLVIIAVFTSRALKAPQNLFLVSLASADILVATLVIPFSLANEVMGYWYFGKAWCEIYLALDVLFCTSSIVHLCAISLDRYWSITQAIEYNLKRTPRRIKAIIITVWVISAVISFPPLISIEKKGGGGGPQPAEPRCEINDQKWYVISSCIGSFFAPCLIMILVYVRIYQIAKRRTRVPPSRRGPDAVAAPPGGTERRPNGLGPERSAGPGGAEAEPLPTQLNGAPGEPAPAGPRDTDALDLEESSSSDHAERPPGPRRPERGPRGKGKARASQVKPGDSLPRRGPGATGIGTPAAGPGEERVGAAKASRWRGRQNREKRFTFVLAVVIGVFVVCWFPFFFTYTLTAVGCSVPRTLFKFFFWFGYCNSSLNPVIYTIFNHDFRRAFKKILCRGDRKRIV
T1 sequence (P18825 whole entry): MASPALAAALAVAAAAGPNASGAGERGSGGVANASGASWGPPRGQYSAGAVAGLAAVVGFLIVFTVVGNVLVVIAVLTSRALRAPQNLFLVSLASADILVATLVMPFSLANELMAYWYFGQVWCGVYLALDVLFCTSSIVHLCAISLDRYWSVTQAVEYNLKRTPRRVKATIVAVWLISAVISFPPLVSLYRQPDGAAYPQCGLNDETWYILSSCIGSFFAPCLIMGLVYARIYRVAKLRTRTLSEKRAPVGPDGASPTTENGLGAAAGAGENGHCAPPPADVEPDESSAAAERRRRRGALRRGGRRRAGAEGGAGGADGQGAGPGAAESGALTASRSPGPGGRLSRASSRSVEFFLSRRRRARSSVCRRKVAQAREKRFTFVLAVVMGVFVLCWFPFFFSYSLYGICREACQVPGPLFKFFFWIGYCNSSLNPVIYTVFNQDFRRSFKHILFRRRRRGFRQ
T1 sequence (P18089 whole entry): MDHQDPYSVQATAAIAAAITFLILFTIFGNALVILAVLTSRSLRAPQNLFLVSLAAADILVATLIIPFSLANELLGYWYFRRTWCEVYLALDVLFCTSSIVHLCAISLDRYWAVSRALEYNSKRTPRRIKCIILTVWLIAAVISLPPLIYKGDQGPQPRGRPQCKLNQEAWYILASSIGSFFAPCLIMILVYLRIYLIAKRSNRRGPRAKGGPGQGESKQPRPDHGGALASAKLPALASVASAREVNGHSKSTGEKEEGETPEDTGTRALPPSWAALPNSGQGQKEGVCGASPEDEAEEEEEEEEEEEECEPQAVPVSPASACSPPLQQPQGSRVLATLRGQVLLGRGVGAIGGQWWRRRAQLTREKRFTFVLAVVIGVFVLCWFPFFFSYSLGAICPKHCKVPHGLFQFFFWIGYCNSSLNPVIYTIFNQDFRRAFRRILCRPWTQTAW
In words: Compound was tested for concentration that produced 50% contractile response relative to maximum response to norepinephrine for Alpha-2 adrenergic receptor in rabbit vas deferens. The data set is classed as functional, tissue-based, Oryctolagus cuniculus. The settings on record: target entry is the homologue from another species.

Data set [2] can be described thus: pKa value determined in the presence of the partition solvent for guanidine subunit. It is filed as physicochemical. A digest of the protocol:
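Potentiometric titration: compound dissolved, solution titrated to predetermined final pH; pKa measured in water and again with octanol or dodecane added before titration; log P derived from shift between aqueous pKa and pKa in presence of partition solvent.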

Data set [3] has as its target T2, Alpha-2C adrenergic receptor (Homo sapiens, UniProt P18825).
T2 sequence (P18825 whole entry): T1 sequence (P18825 whole entry)
The data set can be described thus: Compound was tested in vitro for binding affinity against Alpha-2C adrenergic receptor from cloned human C-2 receptor transfected into Chinese hamster ovary (CHO) cells. It is filed as cell-based. The essentials:
(§1)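 Membrane binding using cloned receptors expressed in transfected CHO cells: alpha-2A human C-10, alpha-2B rat RNG, alpha-2C human C-2.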

In data set [4] the target is T3, Alpha-2B adrenergic receptor (Rattus norvegicus, UniProt P19328).
T3 sequence (P19328 whole entry): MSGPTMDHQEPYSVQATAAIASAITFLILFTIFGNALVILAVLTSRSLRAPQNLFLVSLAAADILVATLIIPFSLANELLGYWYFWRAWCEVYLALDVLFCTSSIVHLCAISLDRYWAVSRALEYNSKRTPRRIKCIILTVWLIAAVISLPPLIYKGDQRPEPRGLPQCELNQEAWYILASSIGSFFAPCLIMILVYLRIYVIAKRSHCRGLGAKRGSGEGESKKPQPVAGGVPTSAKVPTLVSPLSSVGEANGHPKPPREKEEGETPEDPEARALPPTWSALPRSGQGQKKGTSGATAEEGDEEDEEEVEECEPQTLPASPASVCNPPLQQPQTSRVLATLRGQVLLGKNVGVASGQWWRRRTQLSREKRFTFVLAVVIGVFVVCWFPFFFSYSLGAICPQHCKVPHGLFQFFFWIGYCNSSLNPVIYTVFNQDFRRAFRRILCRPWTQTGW
The data set can be described thus: Compound was tested in vitro for binding affinity against Alpha-2B adrenergic receptor from cloned rat RNG receptor transfected into Chinese hamster ovary (CHO) cells. The data set is classed as cell-based. The essentials: as §1

In data set [5] the target is T4, Alpha-2A adrenergic receptor (Homo sapiens, UniProt P08913).
T4 sequence (P08913 whole entry): T1 sequence (P08913 whole entry)
The data set can be described thus: Compound was tested in vitro for binding affinity against Alpha-2A adrenergic receptor from cloned human C-10 receptor transfected into Chinese hamster ovary (CHO) cells. It is filed as cell-based. A digest of the protocol:
as §1

Data set [6] has as its target T5, Adrenergic receptor alpha-1 (Homo sapiens, UniProt P35348+P25100+P35368).
T5 sequence (P35348 whole entry): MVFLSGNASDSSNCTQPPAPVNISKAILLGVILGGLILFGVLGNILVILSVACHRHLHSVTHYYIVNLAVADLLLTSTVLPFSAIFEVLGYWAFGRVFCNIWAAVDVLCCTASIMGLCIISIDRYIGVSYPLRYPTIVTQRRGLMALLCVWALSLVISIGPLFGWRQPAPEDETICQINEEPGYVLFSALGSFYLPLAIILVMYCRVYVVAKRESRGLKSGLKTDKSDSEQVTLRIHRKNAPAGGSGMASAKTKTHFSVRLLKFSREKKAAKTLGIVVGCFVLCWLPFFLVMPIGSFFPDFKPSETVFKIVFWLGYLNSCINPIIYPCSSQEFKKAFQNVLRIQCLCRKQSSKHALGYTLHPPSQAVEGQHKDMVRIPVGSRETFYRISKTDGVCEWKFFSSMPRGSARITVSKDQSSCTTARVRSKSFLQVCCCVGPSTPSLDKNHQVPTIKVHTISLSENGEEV
T5 sequence (P25100 whole entry): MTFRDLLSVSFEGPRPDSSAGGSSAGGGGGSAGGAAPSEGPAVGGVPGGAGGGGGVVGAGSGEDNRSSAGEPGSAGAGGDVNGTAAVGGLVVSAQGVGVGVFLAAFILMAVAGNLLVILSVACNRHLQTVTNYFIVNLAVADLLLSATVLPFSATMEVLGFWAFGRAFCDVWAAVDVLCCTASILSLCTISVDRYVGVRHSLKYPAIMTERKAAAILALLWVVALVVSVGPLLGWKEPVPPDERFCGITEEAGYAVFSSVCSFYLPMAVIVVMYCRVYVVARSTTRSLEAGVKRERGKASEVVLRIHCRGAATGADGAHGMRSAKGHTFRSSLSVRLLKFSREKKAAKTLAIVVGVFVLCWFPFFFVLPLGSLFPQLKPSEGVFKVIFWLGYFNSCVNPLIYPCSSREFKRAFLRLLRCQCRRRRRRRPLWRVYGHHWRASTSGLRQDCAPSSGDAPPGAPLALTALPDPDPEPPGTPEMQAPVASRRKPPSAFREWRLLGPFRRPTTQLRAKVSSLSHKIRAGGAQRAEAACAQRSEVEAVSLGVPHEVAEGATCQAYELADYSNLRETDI
T5 sequence (P35368 whole entry): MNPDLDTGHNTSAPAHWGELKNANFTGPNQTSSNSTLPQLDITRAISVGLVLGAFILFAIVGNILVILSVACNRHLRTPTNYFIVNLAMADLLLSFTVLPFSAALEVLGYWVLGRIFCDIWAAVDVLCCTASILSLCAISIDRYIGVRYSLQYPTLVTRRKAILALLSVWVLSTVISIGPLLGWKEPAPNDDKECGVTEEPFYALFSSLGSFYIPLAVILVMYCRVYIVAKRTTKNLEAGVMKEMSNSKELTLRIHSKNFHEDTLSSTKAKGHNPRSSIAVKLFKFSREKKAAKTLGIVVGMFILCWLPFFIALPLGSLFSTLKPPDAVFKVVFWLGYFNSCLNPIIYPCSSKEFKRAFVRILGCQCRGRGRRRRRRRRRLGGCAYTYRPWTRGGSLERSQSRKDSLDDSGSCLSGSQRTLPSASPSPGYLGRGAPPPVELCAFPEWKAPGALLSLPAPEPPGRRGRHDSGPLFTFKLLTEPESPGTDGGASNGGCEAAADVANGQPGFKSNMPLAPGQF
In words: Compound was tested for binding affinity based on dissociation constant of Alpha-1 adrenergic receptor. It is filed as protein assay.

By EC50 is commonly meant the concentration giving half of the maximal effect. Higher therefore signals lower potency in that assay. One may read the pKa as the negative logarithm of the acid dissociation constant. Broadly, the Ki is the dissociation constant of the complex between target and ligand, obtained from inhibition or displacement.

SMILES strings stand for the structures.

Consider `Cc1c(NC2=NCCN2)ccc2c1NCCN2`, for which the EC50 in data set [1] worked out at 3.5 nM. Moreover, the pKa in data set [2] stood at 11.3. This compound also displayed a Ki in data set [3] of 120 nM.

On to `Cc1c(NC2=NCCN2)ccc2nccnc12`, for which the Ki in data set [4] worked out at 17 nM; in data set [5], 2 nM; in data set [3], 27 nM. The compound also had an EC50 in data set [1] of 0.26 nM. Also, in data set [2], the pKa worked out at 9.4.

In turn, `Cc1c(NC2=NCCN2)ccc2c1NCCO2` yielded an inhibition constant Ki in data set [6] of 470 nM. For the same compound, in data set [1], the EC50 was 1.2 nM. Further, the pKa in data set [2] was 11.1.

With `Nc1cc(Cl)c(N=C2NCCN2)c(Cl)c1` [APRACLONIDINE], the Ki in data set [6] was determined as 180 nM; in data set [3] it was 30 nM.

These data come from ChEMBL document CHEMBL1129794, “Synthesis and evaluation of 2-[(5-methylbenz-1-ox-4-azin-6-yl)imino]imidazoline, a potent, peripherally acting alpha 2 adrenoceptor agonist” (J Med Chem, 1996).
